Source: ChEMBL document CHEMBL1149289, “Synthesis and antibacterial activity of new poly-S-lysine-porphyrin conjugates” (J Med Chem, 2004)

How the values were obtained:
Staphylococcus aureus [1] = assay: Logarithmic survival of methicillin-resistant Staphylococcus aureus 110 at 1 uM after 10 mins and irradiated with white light at the fluence rate of 50 mW/cm2 for 30 mins relative to control; assay type: functional; conditions: light or radiation study
Outline: (§1)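 MRSA 110 grown aerobically at 37 °C on BHA. Stationary-phase cells were taken into BHI, washed twice in PBS and diluted to OD650 ~0.7 (10^8 to 10^9 cells/mL). Suspensions were held with photosensitizer for 10 min in the dark at room temperature, then given white light for 30 min. Cells were serially diluted, plated on BHA and counted after 16–20 h at 37 °C. Survival = cfu ÷ cfu of photosensitizer-free controls.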

Staphylococcus aureus [2] = assay: Logarithmic survival of methicillin-resistant Staphylococcus aureus 110 at 2.5 uM after 10 mins and irradiated with white light at the fluence rate of 50 mW/cm2 for 30 mins relative to control; assay type: functional; conditions: light or radiation study; outline: as §1
Staphylococcus aureus [3] = assay: Logarithmic survival of methicillin-resistant Staphylococcus aureus 110 at 10 uM after 10 mins and irradiated with white light at the fluence rate of 50 mW/cm2 for 30 mins relative to control; assay type: functional; conditions: light or radiation study; outline: as §1
Escherichia coli [4] = assay: Logarithmic survival of Escherichia coli O4 at 0.1 uM after 10 mins and irradiated with white light at the fluence rate of 50 mW/cm2 for 30 mins relative to control; assay type: functional; conditions: O4, light or radiation study
Outline: (§2)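 Strains grown aerobically at 37 °C on brain heart agar; stationary-phase cells washed twice in PBS and adjusted to OD650 ca. 0.7 (10^8 to 10^9 cells/mL). Cells incubated with photosensitizer at various concentrations for 10 min in the dark at room temperature, then irradiated with white light at 50 mW/cm² for 30 min. Survivors counted as cfu on BHA after 16–20 h at 37 °C, expressed relative to no-photosensitizer controls. Dark controls were run without irradiation.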

Escherichia coli [5] = assay: Logarithmic survival of Escherichia coli O4 at 0.5 uM after 10 mins and irradiated with white light at the fluence rate of 50 mW/cm2 for 30 mins relative to control; assay type: functional; conditions: O4, light or radiation study; outline: as §2
Escherichia coli [6] = assay: Logarithmic survival of Escherichia coli O4 at 2.5 uM after 10 mins and irradiated with white light at the fluence rate of 50 mW/cm2 for 30 mins relative to control; assay type: functional; conditions: O4, light or radiation study; outline: as §2
Staphylococcus aureus [7] = assay: Logarithmic survival of Staphylococcus aureus ATCC 25923 at 0.1 uM after 10 mins and irradiated with white light at the fluence rate of 50 mW/cm2 for 5 mins relative to control; assay type: functional; conditions: ATCC 25923, light or radiation study
Outline: (§3)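 S. aureus ATCC 25923 or MRSA 110 (PBS-washed, 10^8 to 10^9 cells/mL) were incubated with 0.1 μM photosensitizer for 10 min in the dark at room temperature. They were then irradiated with white light at 50 mW/cm² for varying times up to 30 min. Survival was read as cfu on BHA and divided by cfu of controls without photosensitizer.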

Staphylococcus aureus [8] = assay: Logarithmic survival of Staphylococcus aureus ATCC 25923 at 0.1 uM after 10 mins and irradiated with white light at the fluence rate of 50 mW/cm2 for 10 mins relative to control; assay type: functional; conditions: ATCC 25923, light or radiation study; outline: as §3
Staphylococcus aureus [9] = assay: Logarithmic survival of Staphylococcus aureus ATCC 25923 at 0.1 uM after 10 mins and irradiated with white light at the fluence rate of 50 mW/cm2 for 15 mins relative to control; assay type: functional; conditions: ATCC 25923, light or radiation study; outline: as §3
Staphylococcus aureus [10] = assay: Logarithmic survival of Staphylococcus aureus ATCC 25923 at 0.1 uM after 10 mins and irradiated with white light at the fluence rate of 50 mW/cm2 for 20 mins relative to control; assay type: functional; conditions: ATCC 25923, light or radiation study; outline: as §3
Staphylococcus aureus [11] = assay: Logarithmic survival of methicillin-resistant Staphylococcus aureus 110 at 0.1 uM after 10 mins and irradiated with white light at the fluence rate of 50 mW/cm2 relative to control; assay type: functional; conditions: light or radiation study
Staphylococcus aureus [12] = assay: Logarithmic survival of methicillin-resistant Staphylococcus aureus 110 at 0.1 uM after 10 mins and irradiated with white light at the fluence rate of 50 mW/cm2 for 1 min relative to control; assay type: functional; conditions: light or radiation study; outline: as §3
Staphylococcus aureus [13] = assay: Logarithmic survival of methicillin-resistant Staphylococcus aureus 110 at 0.1 uM after 10 mins and irradiated with white light at the fluence rate of 50 mW/cm2 for 2.5 mins relative to control; assay type: functional; conditions: light or radiation study; outline: as §3
Staphylococcus aureus [14] = assay: Logarithmic survival of methicillin-resistant Staphylococcus aureus 110 at 0.1 uM after 10 mins and irradiated with white light at the fluence rate of 50 mW/cm2 for 15 mins relative to control; assay type: functional; conditions: light or radiation study; outline: as §3
Staphylococcus aureus [15] = assay: Drug uptake per mg of protein in methicillin-resistant Staphylococcus aureus 110 at 5 uM after 10 mins; assay type: ADME, organism-based; conditions: in vivo
Outline: (§4)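 Bacterial suspensions (10^8 to 10^9 cells/mL in PBS) were incubated with porphyrin for 10 min in the dark at room temperature, then centrifuged. The pellet was digested in 2% aqueous SDS. Porphyrin was quantified by spectrofluorimetry and cell protein by modified Lowry assay (BSA standard). Uptake is given as nmol per mg cell protein.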

Staphylococcus aureus [16] = assay: Drug uptake per mg of protein in methicillin-resistant Staphylococcus aureus 110 at 10 uM after 10 mins; assay type: ADME, organism-based; conditions: in vivo; outline: as §4
Escherichia coli [17] = assay: Drug uptake per mg of protein in Escherichia coli O4 at 2.5 uM after 10 mins; assay type: ADME, organism-based; conditions: in vivo; outline: as §4
Escherichia coli [18] = assay: Drug uptake per mg of protein in Escherichia coli O4 at 5 uM after 10 mins; assay type: ADME, organism-based; conditions: in vivo; outline: as §4
Staphylococcus aureus [19] = assay: Logarithmic survival of Staphylococcus aureus ATCC 25923 at 0.25 uM after 10 mins and irradiated with white light at the fluence rate of 50 mW/cm2 for 30 mins relative to control; assay type: functional; conditions: ATCC 25923, light or radiation study; outline: as §2
Staphylococcus aureus [20] = assay: Logarithmic survival of Staphylococcus aureus ATCC 25923 at 2.5 uM after 10 mins and irradiated with white light at the fluence rate of 50 mW/cm2 for 30 mins relative to control; assay type: functional; conditions: ATCC 25923, light or radiation study; outline: as §2
Staphylococcus aureus [21] = assay: Logarithmic survival of Staphylococcus aureus ATCC 25923 at 5 uM after 10 mins and irradiated with white light at the fluence rate of 50 mW/cm2 for 30 mins relative to control; assay type: functional; conditions: ATCC 25923, light or radiation study; outline: as §2
Staphylococcus aureus [22] = assay: Logarithmic survival of Staphylococcus aureus ATCC 25923 at 10 uM after 10 mins and irradiated with white light at the fluence rate of 50 mW/cm2 for 30 mins relative to control; assay type: functional; conditions: ATCC 25923, light or radiation study; outline: as §2
Staphylococcus aureus [23] = assay: Logarithmic survival of methicillin-resistant Staphylococcus aureus 110 at 0.01 uM after 10 mins and irradiated with white light at the fluence rate of 50 mW/cm2 for 30 mins relative to control; assay type: functional; conditions: light or radiation study; outline: as §2
Staphylococcus aureus [24] = assay: Logarithmic survival of methicillin-resistant Staphylococcus aureus 110 at 0.1 uM after 10 mins and irradiated with white light at the fluence rate of 50 mW/cm2 for 30 mins relative to control; assay type: functional; conditions: light or radiation study; outline: as §3
[25] = Photostability after irradiation with white light at the fluence rate of 50 mW/cm2 for 1 min; assay type: ADME; conditions: read-out: Stability
[26] = Photostability after irradiation with white light at the fluence rate of 50 mW/cm2 for 10 mins; assay type: ADME; conditions: read-out: Stability
[27] = Photostability after irradiation with white light at the fluence rate of 50 mW/cm2 for 20 mins; assay type: ADME; conditions: read-out: Stability
Staphylococcus aureus [28] = assay: Antibacterial activity against methicillin-resistant Staphylococcus aureus 110 measured as 4 log decrease in survival; assay type: functional; outline: as §2
Staphylococcus aureus [29] = assay: Drug uptake per mg of protein in Staphylococcus aureus ATCC 25923 at 10 uM after 10 mins; assay type: ADME, organism-based; conditions: in vivo; outline: as §4
Staphylococcus aureus [30] = assay: Drug uptake per mg of protein in methicillin-resistant Staphylococcus aureus 110 at 0.5 uM after 10 mins; assay type: ADME, organism-based; conditions: in vivo; outline: as §4

| SMILES | survival at 1 µM (Staphylococcus aureus [1]) | survival at 2.5 µM (Staphylococcus aureus [2]) | survival at 10 µM (Staphylococcus aureus [3]) | survival at 0.1 µM (Escherichia coli [4]) | survival at 0.5 µM (Escherichia coli [5]) | survival at 2.5 µM (Escherichia coli [6]) | survival at 0.1 µM (Staphylococcus aureus [7]) | survival at 0.1 µM (Staphylococcus aureus [8]) | survival at 0.1 µM (Staphylococcus aureus [9]) | survival at 0.1 µM (Staphylococcus aureus [10]) | survival at 0.1 µM (Staphylococcus aureus [11]) | survival at 0.1 µM (Staphylococcus aureus [12]) | survival at 0.1 µM (Staphylococcus aureus [13]) | survival at 0.1 µM (Staphylococcus aureus [14]) | Drug uptake (Staphylococcus aureus [15]) | Drug uptake (Staphylococcus aureus [16]) | Drug uptake (Escherichia coli [17]) | Drug uptake (Escherichia coli [18]) | survival at 0.25 µM (Staphylococcus aureus [19]) | survival at 2.5 µM (Staphylococcus aureus [20]) | other results |
| --- | --- | --- | --- | --- | --- | --- | --- | --- | --- | --- | --- | --- | --- | --- | --- | --- | --- | --- | --- | --- | --- |
| O=C(O)c1ccc(-c2c3nc(c(-c4ccncc4)c4ccc([nH]4)c(-c4ccncc4)c4nc(c(-c5ccncc5)c5ccc2[nH]5)C=C4)C=C3)cc1 [PORPHIRIN] | -2.27 | -3.11 | -3.35 | 2 | 1.46 | 1.65 | -0.85 | -2.07 | -2.48 | -3 | 1.89 | 1.83 | 1.8 | 0.26 | 143 nmol/mg | 342 nmol/mg | 35.3 nmol/mg | 85.6 nmol/mg | -1.9 | -3.3% | survival at 5 µM (Staphylococcus aureus [21]): -3.73%; survival at 10 µM (Staphylococcus aureus [22]): -4.06%; log survival at 0.01 µM (Staphylococcus aureus [23]): 2 log10 %; survival at 0.1 µM (Staphylococcus aureus [24]): 0.46%; remaining at 1 min [25]: 99%; remaining at 10 min [26]: 94%; remaining at 20 min [27]: 90%; Activity (Staphylococcus aureus [28]): 1 µM; Drug uptake (Staphylococcus aureus [29]): 187 nmol/mg; Drug uptake (Staphylococcus aureus [30]): 5.5 nmol/mg |
| C[n+]1ccc(-c2c3nc(c(-c4cc[n+](C)cc4)c4ccc([nH]4)c(-c4cc[n+](C)cc4)c4nc(c(-c5ccc(C(=O)O)cc5)c5ccc2[nH]5)C=C4)C=C3)cc1.[I-].[I-].[I-] | -0.43 | -2.13 | -2.7 | 1.57 | 1.52 | -0.46 | -0.28 | -0.42 | -1.17 | -2.12 | 1.95 | 1.96 | 1.84 | 1.82 | 11.8 nmol/mg | 18 nmol/mg | 3.47 nmol/mg | 4.35 nmol/mg | 1.56 | -2% | survival at 5 µM (Staphylococcus aureus [21]): -3.06%; survival at 10 µM (Staphylococcus aureus [22]): -4.36%; log survival at 0.01 µM (Staphylococcus aureus [23]): 2 log10 %; survival at 0.1 µM (Staphylococcus aureus [24]): 1.69%; remaining at 1 min [25]: 93%; remaining at 10 min [26]: 77%; remaining at 20 min [27]: 72%; Activity (Staphylococcus aureus [28]): 2.5 µM; Drug uptake (Staphylococcus aureus [29]): 17 nmol/mg; Drug uptake (Staphylococcus aureus [30]): 2.08 nmol/mg |
